A word on the Ki: it is a dissociation constant, usually derived from enzyme kinetics or from competition with a known ligand.

Our source for the Ki, Intrinsic activity and Selectivity values is ChEMBL document CHEMBL1133857, “Beta 3 agonists. Part 1: evolution from inception to BMS-194449” (Bioorg Med Chem Lett, 2001).

Assay [1] addresses T1, Beta-3 adrenergic receptor (Homo sapiens, UniProt P13945). In words: Binding affinity against CHO cells transfected with human beta-3 adrenergic receptor in the presence of [125I]iodocyanopindolol. It counts as cell-based. Summed up:
(§1)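 Ki at human β1, β2 and β3 adrenergic receptors measured by binding to membranes prepared from CHO cells transfected with each human receptor. Selectivity is expressed as the ratio of β1 or β2 Ki to β3 Ki.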
Target sequence in this assay (P13945 whole entry): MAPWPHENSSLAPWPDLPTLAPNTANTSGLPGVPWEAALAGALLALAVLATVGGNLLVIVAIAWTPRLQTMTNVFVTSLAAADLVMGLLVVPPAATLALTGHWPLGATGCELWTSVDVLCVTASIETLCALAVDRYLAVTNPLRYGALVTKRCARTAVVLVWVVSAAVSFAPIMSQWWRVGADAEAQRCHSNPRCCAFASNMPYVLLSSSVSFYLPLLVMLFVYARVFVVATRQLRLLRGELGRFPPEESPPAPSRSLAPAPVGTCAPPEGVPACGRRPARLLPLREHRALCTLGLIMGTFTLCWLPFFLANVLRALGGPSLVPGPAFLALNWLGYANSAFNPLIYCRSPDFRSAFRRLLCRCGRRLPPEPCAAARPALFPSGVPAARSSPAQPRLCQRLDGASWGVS

The target of assay [2] is Beta-1 adrenergic receptor (Cavia porcellus) (UniProt B0FL73). Nature of the assay: Intrinsic activity as the acceleration in contraction of spontaneously beating guinea pig atria relative to that induced by isoproterenol. It counts as functional.
In assay [3] the target is Beta-2 adrenergic receptor and beta-3 adrenergic receptor (Homo sapiens) (UniProt P07550+P13945). Nature of the assay: Selectivity as the ratio of Ki of beta-2 adrenergic receptor to the Ki of beta-3 adrenergic receptor. It counts as protein assay. A digest of the protocol: as §1
For assay [4], the target named is Adrenergic receptor beta; ADRB1 & ADRB3 (Homo sapiens) (UniProt P08588+P13945). Nature of the assay: Selectivity measured as the ratio of Ki of Beta-1 Adrenergic receptor to the Ki of Beta-3 Adrenergic receptor. It counts as protein assay. A digest of the protocol: as §1
The target of assay [5] is T1, Beta-3 adrenergic receptor. In words: Human beta-3 adrenergic receptor agonist activity by measurement of cAMP accumulation levels in CHO membranes expressing human beta-3 receptor. It counts as functional, cell membranes. Summed up:
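β3 intrinsic activity (% activation) measured in membranes from CHO cells transfected with human β3 adrenergic receptor.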
Target sequence in this assay (P13945 whole entry, looked up): as the sequence (P13945 whole entry) above
For orientation: Cyclic AMP is a second messenger, typically raised through Gs and lowered through Gi signalling.

Beta-1 adrenergic receptor (Cavia porcellus), sequence (B0FL73 1-467): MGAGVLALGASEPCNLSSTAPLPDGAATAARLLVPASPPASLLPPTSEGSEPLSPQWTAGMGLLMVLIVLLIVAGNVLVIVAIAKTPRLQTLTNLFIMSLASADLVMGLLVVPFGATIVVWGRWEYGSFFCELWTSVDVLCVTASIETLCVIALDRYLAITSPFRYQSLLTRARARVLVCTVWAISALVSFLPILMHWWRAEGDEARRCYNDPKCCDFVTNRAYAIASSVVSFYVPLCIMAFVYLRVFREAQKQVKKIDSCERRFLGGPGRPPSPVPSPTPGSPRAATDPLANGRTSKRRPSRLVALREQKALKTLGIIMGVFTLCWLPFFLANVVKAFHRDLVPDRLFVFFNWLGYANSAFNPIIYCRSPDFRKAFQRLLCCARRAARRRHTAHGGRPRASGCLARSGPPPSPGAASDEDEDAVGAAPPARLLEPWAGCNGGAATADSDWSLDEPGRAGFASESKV
Adrenergic receptor beta; ADRB1 & ADRB3 (Homo sapiens), sequence (P08588 whole entry, looked up): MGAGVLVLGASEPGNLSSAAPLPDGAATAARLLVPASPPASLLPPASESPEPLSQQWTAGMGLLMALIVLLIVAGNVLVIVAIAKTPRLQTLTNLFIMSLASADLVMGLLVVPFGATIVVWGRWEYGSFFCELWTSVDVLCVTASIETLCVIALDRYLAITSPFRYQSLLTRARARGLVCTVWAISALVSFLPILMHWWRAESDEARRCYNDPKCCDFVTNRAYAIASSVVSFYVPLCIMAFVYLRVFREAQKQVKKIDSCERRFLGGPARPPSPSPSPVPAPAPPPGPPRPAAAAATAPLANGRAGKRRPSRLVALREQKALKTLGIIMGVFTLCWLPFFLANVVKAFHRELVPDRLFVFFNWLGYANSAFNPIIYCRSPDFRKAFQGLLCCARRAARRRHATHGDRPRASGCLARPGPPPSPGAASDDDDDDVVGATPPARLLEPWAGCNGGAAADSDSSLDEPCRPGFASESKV
Adrenergic receptor beta; ADRB1 & ADRB3 (Homo sapiens), sequence (P13945 whole entry, looked up): as the sequence (P13945 whole entry) above

As for `CC(=O)Nc1ccc(C(NC[C@H](O)c2ccc(O)c(NS(C)(=O)=O)c2)c2ccc(NC(C)=O)cc2)cc1`, the Ki in assay [1] was determined as 300 nM. Further, the Intrinsic activity is 88% in assay [2] and 96% in assay [5]. Further, the Selectivity in assay [3] was 3; in assay [4], 17.
